In ChEMBL document CHEMBL1153120, “Synthesis and antiplasmodial activity of novel 2,4-diaminopyrimidines” (Bioorg Med Chem Lett, 2010):
Converted amounts (≈) assume the structure as drawn.

Columns and labels:
[1] = system: Plasmodium falciparum; test: Antiplasmodial activity against Plasmodium falciparum Dd2; format: functional, organism-based
Outline: (§1)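 P. falciparum cultures (lab strain 3D7; multidrug-resistant Southeast Asian isolate Dd2) were exposed to compound for 72 h. Parasite viability was read out by DAPI staining.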

[2] = system: Plasmodium falciparum; test: Antiplasmodial activity against Plasmodium falciparum 3D7; format: functional, organism-based; outline: as §1
[3] = system: Liver microsomes; test: Intrinsic clearance in human liver microsomes measured […]; format: ADME, Microsome
[4] = system: Liver microsomes; test: Intrinsic clearance in rat liver microsomes measured […]; format: ADME, Microsome
[5] = Lipophilicity, log D of the compound; format: physicochemical; settings: octanol/water
Outline: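 Log D was measured at pH 7.4 as the partitioning of compound between an aqueous layer and a second phase.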

[6] = target: Voltage-gated inwardly rectifying potassium channel KCNH2 (Homo sapiens, UniProt Q12809); test: Inhibition of human ERG channel
[7] = target: T1, Cytochrome P450 1A2 (Homo sapiens, UniProt P05177); test: Inhibition of human CYP1A2; format: ADME
T1 sequence (P05177 whole entry): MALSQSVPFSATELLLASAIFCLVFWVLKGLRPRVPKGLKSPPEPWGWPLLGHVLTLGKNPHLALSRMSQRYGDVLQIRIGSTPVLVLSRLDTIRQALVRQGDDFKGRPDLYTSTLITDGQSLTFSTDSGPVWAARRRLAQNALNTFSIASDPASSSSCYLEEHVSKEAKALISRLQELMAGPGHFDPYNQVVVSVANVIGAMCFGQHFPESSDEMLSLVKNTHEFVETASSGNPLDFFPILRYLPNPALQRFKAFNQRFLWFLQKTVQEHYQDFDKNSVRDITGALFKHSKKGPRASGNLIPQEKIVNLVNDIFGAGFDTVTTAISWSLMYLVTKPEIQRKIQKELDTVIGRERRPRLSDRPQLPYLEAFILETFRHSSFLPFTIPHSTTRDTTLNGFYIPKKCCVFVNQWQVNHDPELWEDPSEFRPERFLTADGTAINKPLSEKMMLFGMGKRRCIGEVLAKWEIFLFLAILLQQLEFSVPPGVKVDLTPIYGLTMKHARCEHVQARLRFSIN

[8] = Cytotoxicity against human NHDF after 4 days by alamar blue assay; format: cell-based; settings: NHDF cells, read-out: LC50
[9] = target: Cytochrome P450 2C9 (Homo sapiens, UniProt P11712); test: Inhibition of human CYP2C9; format: ADME
[10] = target: Cytochrome P450 3A4 (Homo sapiens, UniProt P08684); test: Inhibition of human CYP3A4; format: ADME
[11] = target: Cytochrome P450 2C19 (Homo sapiens, UniProt P33261); test: Inhibition of human CYP2C19; format: ADME
[12] = Cytotoxicity against human RPTEC after 4 days by alamar blue assay; format: cell-based; settings: RPTEC cells, read-out: LC50
[13] = target: Cytochrome P450 2D6 (Homo sapiens, UniProt P10635); test: Inhibition of human CYP2D6; format: ADME
[14] = Solubility at pH 7.4; format: physicochemical; settings: buffer

Voltage-gated inwardly rectifying potassium channel KCNH2, sequence (Q12809 whole entry): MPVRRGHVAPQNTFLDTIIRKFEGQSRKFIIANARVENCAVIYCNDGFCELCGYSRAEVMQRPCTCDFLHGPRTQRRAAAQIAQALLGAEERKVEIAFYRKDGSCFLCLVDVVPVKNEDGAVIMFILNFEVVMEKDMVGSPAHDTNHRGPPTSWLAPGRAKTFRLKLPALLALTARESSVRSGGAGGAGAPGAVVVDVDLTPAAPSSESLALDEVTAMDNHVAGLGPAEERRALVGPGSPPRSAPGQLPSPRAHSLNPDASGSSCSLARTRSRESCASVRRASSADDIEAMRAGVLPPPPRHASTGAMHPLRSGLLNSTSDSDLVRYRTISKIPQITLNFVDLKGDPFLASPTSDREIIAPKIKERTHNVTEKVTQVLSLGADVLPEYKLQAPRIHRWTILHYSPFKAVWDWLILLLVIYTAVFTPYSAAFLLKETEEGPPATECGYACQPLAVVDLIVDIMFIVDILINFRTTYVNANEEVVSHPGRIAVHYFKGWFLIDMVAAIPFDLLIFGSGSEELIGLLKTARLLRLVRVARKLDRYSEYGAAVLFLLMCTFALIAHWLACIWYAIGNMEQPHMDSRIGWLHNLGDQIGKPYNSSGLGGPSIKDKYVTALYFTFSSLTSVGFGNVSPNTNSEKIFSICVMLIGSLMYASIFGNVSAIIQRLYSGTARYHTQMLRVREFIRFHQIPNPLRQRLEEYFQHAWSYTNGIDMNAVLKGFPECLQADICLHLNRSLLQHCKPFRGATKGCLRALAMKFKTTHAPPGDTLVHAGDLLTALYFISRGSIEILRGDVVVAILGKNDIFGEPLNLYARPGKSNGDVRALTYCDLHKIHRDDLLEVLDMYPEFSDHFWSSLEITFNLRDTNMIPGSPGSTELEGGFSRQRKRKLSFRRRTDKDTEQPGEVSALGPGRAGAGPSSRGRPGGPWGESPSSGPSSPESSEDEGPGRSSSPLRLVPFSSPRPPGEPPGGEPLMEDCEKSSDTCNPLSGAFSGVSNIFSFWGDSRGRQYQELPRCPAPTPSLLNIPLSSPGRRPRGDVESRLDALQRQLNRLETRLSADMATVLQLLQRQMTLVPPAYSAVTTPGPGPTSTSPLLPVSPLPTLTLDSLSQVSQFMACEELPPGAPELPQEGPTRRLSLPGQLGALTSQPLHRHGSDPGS
Cytochrome P450 2D6, sequence (P10635 whole entry): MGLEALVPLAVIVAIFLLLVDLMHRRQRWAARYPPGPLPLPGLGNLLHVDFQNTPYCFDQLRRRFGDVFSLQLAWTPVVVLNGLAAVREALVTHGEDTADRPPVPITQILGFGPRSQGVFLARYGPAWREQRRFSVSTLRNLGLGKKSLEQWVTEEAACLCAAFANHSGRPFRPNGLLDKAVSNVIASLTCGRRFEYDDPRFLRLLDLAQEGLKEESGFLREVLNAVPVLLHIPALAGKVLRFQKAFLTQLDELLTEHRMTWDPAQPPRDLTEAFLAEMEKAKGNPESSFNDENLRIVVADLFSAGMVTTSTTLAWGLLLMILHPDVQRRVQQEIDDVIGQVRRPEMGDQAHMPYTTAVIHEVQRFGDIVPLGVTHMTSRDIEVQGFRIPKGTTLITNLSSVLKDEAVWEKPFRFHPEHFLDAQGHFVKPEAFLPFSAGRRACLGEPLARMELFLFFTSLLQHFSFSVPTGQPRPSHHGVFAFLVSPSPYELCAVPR
Cytochrome P450 3A4, sequence (P08684 whole entry): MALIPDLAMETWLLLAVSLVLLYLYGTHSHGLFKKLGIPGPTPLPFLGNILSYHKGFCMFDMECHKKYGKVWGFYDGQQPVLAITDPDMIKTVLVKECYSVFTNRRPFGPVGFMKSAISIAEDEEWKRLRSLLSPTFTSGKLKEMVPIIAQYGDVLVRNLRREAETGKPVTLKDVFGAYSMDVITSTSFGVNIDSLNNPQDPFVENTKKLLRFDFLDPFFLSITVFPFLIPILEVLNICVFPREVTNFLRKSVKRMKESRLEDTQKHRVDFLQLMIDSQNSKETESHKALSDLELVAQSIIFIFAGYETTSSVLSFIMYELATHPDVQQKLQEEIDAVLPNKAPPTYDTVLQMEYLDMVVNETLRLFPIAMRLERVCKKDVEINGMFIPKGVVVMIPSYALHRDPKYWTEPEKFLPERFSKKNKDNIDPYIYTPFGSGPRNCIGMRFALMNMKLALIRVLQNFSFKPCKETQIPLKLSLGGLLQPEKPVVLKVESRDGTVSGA
Cytochrome P450 2C9, sequence (P11712 whole entry): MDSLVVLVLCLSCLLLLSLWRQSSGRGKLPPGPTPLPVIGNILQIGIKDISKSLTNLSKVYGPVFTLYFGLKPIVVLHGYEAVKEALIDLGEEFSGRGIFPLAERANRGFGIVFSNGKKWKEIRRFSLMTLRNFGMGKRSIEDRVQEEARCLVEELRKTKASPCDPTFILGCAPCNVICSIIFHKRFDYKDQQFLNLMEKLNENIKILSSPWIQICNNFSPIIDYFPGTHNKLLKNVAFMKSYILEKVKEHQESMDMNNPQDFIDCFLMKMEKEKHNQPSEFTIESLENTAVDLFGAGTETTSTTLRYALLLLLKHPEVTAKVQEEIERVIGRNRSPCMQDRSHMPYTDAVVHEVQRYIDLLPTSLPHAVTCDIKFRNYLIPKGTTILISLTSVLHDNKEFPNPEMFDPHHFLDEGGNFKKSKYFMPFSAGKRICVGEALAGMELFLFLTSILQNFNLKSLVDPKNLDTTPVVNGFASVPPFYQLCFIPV
Cytochrome P450 2C19, sequence (P33261 whole entry): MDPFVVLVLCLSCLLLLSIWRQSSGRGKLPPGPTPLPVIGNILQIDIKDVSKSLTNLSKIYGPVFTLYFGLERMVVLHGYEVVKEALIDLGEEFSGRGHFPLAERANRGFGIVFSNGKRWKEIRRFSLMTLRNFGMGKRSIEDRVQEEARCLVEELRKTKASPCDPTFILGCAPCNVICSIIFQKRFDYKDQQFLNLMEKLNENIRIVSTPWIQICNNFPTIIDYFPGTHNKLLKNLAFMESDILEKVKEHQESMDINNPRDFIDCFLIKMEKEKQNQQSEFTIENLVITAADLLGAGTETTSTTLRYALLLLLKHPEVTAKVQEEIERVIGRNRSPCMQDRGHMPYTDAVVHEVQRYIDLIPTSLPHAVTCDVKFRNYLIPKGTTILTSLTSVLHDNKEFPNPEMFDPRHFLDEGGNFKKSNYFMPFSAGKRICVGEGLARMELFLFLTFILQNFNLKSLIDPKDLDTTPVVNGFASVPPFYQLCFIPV

SMILES	EC50 [1] [nM]	EC50 [2] [nM]	other results
Cc1cc(Nc2ccccc2)nc(NC(C)C)n1	750	280	–
Cc1cc(NC2CCCCC2)nc(N(C)Cc2ccccc2)n1	> 10000	> 10000	–
Cc1cc(Nc2ccccc2)nc(NCc2ccccc2)n1	90	120	clearance [3]: 55.2 µL/min/mg; clearance [4]: > 119 µL/min/mg
Cc1cc(Nc2ccccc2)nc(NCc2ccccn2)n1	2140	–	clearance [3]: 70 µL/min/mg; clearance [4]: 114 µL/min/mg
COc1cc(CNc2nc(C)cc(NCc3ccccc3)n2)cc(OC)c1OC	930	780	–
Cc1cc(NC(C)C)nc(NCCN2CCCC2)n1	> 5000	–	–
Cc1cc(NC(C)C)nc(NCc2ccccc2)n1	350	–	–
Cc1cc(NC(C)C)nc(NC2CCCCC2)n1	390	–	–
Cc1cc(NC2CCCCC2)nc(NCc2ccc3c(ccn3C)c2)n1	240	–	–
Cc1cc(NC(C)C)nc(NCC23CC4CC(CC(C4)C2)C3)n1	270	–	–
Cc1cc(NC2CCCCC2)nc(NC2CCN(Cc3ccccc3)CC2)n1	250	–	–
Cc1cc(Nc2ccccc2)nc(NCCN2CCCC2)n1	1240	1460	–
Cc1cc(N2CCCN(C(=O)OC(C)(C)C)CC2)nc(NC2CCN(Cc3ccccc3)CC2)n1	–	–	logD [5]: 2.7
Cc1cc(NC2CCCCC2)nc(NCC23CC4CC(CC(C4)C2)C3)n1	370	–	–
Cc1cc(NC2CCN(Cc3ccccc3)CC2)nc(N2CCCNCC2)n1	–	–	logD [5]: -0.17
Cc1cc(N(C)C2CCCCC2)nc(N(C)Cc2ccccc2)n1	> 10000	> 10000	–
Cc1cc(NC(C)C)nc(NC2CCN(Cc3ccccc3)CC2)n1	810	–	–
FC(F)(F)c1cc(Nc2ccccc2)nc(NCc2ccncc2)n1	–	–	clearance [3]: 56.2 µL/min/mg; clearance [4]: > 119 µL/min/mg
Cc1cc(Nc2ccccc2)nc(N2CCCN(C(=O)OC(C)(C)C)CC2)n1	–	–	logD [5]: 3.95

SMILES	EC50 [1] [nM]	EC50 [2] [nM]	other results
Cc1cc(NCc2ccccc2)nc(NCC23CC4CC(CC(C4)C2)C3)n1	400	410	–
Cc1cc(NCc2ccccc2)nc(NC2CCN(Cc3ccccc3)CC2)n1	160	160	–
Cc1cc(N2CCCN(C)CC2)nc(NC2CCN(Cc3ccccc3)CC2)n1	–	–	logD [5]: 1
CCCCCCCNc1nc(C)cc(NC(C)C)n1	310	–	–
Cc1cc(Nc2ccccc2)nc(N2CCCN(C)CC2)n1	–	–	logD [5]: 1.7
Cc1cc(NC2CCN(Cc3ccccc3)CC2)nc(N2CCCN(C)CC2)n1	–	–	logD [5]: 1
Cc1cc(NC2CCCCC2)nc(Nc2ccccn2)n1	> 2000	> 1000	–
Cc1cc(NC(C)C)nc(NC(C)C)n1	4270	–	–
Cc1cc(N(C)C2CCCCC2)nc(N[C@H](C)c2ccccc2)n1	940	630	–
Cc1cc(NC2CCCCC2)nc(N[C@@H](C)c2ccccc2)n1	500	120	–
Cc1cc(NCc2ccccc2)nc(Nc2ccccc2)n1	1020	850	–
Cc1cc(Nc2ccccc2)nc(NCc2ccc3c(c2)OCO3)n1	360	110	IC50 [6]: 9500 nM; clearance [3]: 31.3 µL/min/mg; clearance [4]: > 119 µL/min/mg
Cc1cc(Nc2ccccc2)nc(NCc2ccc3c(ccn3C)c2)n1	590	350	–
CCCCCCCNc1nc(C)cc(Nc2ccccc2)n1	90	90	–
Cc1cc(NCc2ccccc2)nc(NCCN2CCCC2)n1	1450	1080	–
Cc1cc(NC(C)C)nc(Nc2ccccc2)n1	1500	–	–
Cc1cc(N(C)C2CCCCC2)nc(NCc2ccccc2)n1	1020	680	–
Cc1cc(N2CCCNCC2)nc(NC2CCN(Cc3ccccc3)CC2)n1	–	–	logD [5]: -0.15
Cc1cc(NC(C)C)nc(NCc2ccc3c(c2)OCO3)n1	840	–	–

SMILES	EC50 [1] [nM]	EC50 [2] [nM]	other results
FC(F)(F)c1cc(Nc2ccncc2)nc(NCc2ccc3c(c2)OCO3)n1	–	–	IC50 [6]: 135000 nM
Cc1cc(NC2CCCCC2)nc(NCc2ccccc2)n1	250	80	IC50 [7]: 3100 nM; CC50 at 96 h [8]: 7500 nM; IC50 [9]: > 5000 nM; IC50 [10]: > 5000 nM; IC50 [11]: > 5000 nM; logD [5]: 3.9; CC50 at 96 h [12]: 7500 nM; IC50 [13]: 4200 nM; solubility [14]: 26 µg/mL (≈ 87.7 µM)
Cc1cc(NC2CCN(Cc3ccccc3)CC2)nc(N2CCCN(C(=O)OC(C)(C)C)CC2)n1	–	–	logD [5]: 2.77
Cc1cc(NCc2ccccc2)nc(NC(C)C)n1	1050	1430	–
FC(F)(F)c1cc(Nc2ccccc2)nc(NCc2ccccn2)n1	–	–	IC50 [6]: 40100 nM; clearance [3]: > 99 µL/min/mg; clearance [4]: > 119 µL/min/mg
Cc1cc(NC2CCCCC2)nc(Nc2ccccc2)n1	230	–	–
Cc1cc(NC2CCCCC2)nc(NC2CCCCC2)n1	210	–	–
Cc1cc(NC(C)C)nc(NCc2ccc3c(ccn3C)c2)n1	1220	–	–
COc1cc(CNc2nc(C)cc(NC(C)C)n2)cc(OC)c1OC	1920	–	–
Cc1cc(NC2CCCCC2)nc(N[C@H](C)c2ccccc2)n1	420	90	–
CCCCCCCNc1nc(C)cc(NC2CCCCC2)n1	210	–	–
Cc1cc(NC2CCCCC2)nc(NCCN2CCCC2)n1	2750	–	–
COc1cc(CNc2nc(C)cc(NC3CCCCC3)n2)cc(OC)c1OC	260	–	–
Cc1cc(N(C)C2CCCCC2)nc(N[C@@H](C)c2ccccc2)n1	690	590	–
Cc1cc(NC2CCCCC2)nc(NC(C)C)n1	740	–	–
Cc1cc(Nc2ccccc2)nc(N2CCCNCC2)n1	–	–	logD [5]: 0.51
Cc1cc(NC2CCCCC2)nc(NCc2ccc3c(c2)OCO3)n1	200	–	–
Cc1cc(NCc2ccccc2)nc(NC2CCCCC2)n1	1260	430	–
